The source of these data is ChEMBL document CHEMBL1821653, “Alcohol-, diol-, and carbohydrate-substituted indenoisoquinolines as topoisomerase I inhibitors: investigating the relationships involving stereochemistry, hydrogen bonding, and biological activity” (2011).

In one assay the test system is UACC-62. Description: Antiproliferative activity against human UACC62 cells by SRB assay. It counts as functional. The gist of the method:
(§1)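 NCI 60-cell-line human tumor panel. Compounds first screened at one dose of 10^-5 M. Selected compounds then tested at five concentrations from 10^-8 to 10^-4 M. GI50 is the concentration giving 50% growth inhibition. GI50 values outside the tested range are assigned 10^-8 M or 10^-4 M.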
On the technique in general: In SRB staining, fixed cells bind dye roughly in proportion to their protein.

For the next assay, the system named is HCT-116. Description: Antiproliferative activity against human HCT116 cells by SRB assay. It counts as functional. The procedure, abridged:
as §1

The target of assay [1] is T1, DNA topoisomerase 1 (Homo sapiens) (UniProt P11387).
T1 sequence (whole entry): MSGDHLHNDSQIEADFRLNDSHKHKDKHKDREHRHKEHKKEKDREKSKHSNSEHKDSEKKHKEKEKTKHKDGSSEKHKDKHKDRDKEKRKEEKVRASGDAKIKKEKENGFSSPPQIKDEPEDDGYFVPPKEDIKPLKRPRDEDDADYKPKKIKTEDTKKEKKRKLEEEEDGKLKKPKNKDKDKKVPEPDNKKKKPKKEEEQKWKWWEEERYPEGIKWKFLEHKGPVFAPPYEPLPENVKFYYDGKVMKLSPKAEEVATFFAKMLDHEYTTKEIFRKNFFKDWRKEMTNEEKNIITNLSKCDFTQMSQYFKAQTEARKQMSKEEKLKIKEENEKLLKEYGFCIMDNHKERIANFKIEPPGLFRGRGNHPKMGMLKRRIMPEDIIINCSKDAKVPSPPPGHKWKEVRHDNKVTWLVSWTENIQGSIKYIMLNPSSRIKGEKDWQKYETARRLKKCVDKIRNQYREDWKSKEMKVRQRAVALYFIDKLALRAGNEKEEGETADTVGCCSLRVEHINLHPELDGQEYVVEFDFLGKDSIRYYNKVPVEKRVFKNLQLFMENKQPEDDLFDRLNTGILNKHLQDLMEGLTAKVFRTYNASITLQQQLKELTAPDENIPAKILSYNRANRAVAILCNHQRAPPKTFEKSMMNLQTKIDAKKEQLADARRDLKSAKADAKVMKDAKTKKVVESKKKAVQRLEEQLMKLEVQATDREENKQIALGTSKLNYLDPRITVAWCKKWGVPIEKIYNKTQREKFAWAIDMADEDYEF
Description: Inhibition of recombinant human TOP1 mediated DNA cleavage after 20 mins by gel electrophoresis relative to camptothecin. Also noted: concentration or dose not given beside the values. The procedure, abridged:
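117-bp oligonucleotide containing Top1 cleavage sites, 3'-end labeled with [α-32P]-dGTP by Klenow fill-in. About 2 nM substrate incubated with recombinant Top1 and various compound concentrations for 20 min at 25 °C in 10 mM Tris-HCl pH 7.5, 50 mM KCl, 5 mM MgCl2, 0.1 mM EDTA, 15 μg/mL BSA. Stopped with 0.5% SDS, run on 20% denaturing PAGE, phosphorimaged.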

The test system of a further assay is DU-145. Description: Antiproliferative activity against human DU145 cells by SRB assay. It counts as functional. The procedure, abridged: as §1
The next assay has as its system SN12C. Description: Antiproliferative activity against human SN12C cells by SRB assay. It counts as functional. The gist of the method:
as §1

A further assay relates to SF-539. Description: Antiproliferative activity against human SF539 cells by SRB assay. It counts as functional. The gist of the method: as §1
The next assay concerns OVCAR-3. Description: Antiproliferative activity against human OVCAR3 cells by SRB assay. It counts as functional. The gist of the method: as §1
The next assay relates to MCF7. Description: Antiproliferative activity against human MCF7 cells by SRB assay. It counts as functional. The procedure, abridged:
as §1

The subject of a further assay is HOP-62. Description: Antiproliferative activity against human HOP62 cells by SRB assay. It counts as functional. The procedure, abridged:
as §1

Usually GI50 stands for the concentration at which growth is held to half of that of the control. Broadly, the inhibition is how much of the control response was suppressed.

Take `COc1cc2c3c(n(C[C@H](O)CO)c(=O)c2cc1OC)-c1ccccc1C3=O`: the GI50 in the assay with UACC-62 is 144 nM; in the assay with HCT-116 it was 230 nM; with DU-145, 419 nM; in the assay with SN12C, 501 nM; in the assay on SF-539, 214 nM; with OVCAR-3 it was 287 nM. The figures for the GI50 with MCF7 and in the assay with HOP-62 were 97 nM and 336 nM, respectively. The inhibition in [1] is 75%.
